Assay results published in ChEMBL document CHEMBL4152188, “Design, synthesis and biological evaluation of C(4) substituted monobactams as antibacterial agents against multidrug-resistant Gram-negative bacteria” (Eur J Med Chem, 2018).
Values after ≈ are worked out from the molar mass of the structure shown.

Tests used:
Assay type in all cases: functional
Escherichia coli [1] = assay: Antibacterial activity against extended-spectrum beta-lactamase producing Escherichia coli isolate 212648 after 18 hrs by CLSI broth microdilution method; details: isolate 212648, 18 h
Escherichia coli [2] = assay: Selectivity index, ratio of MIC for against extended-spectrum beta-lactamase producing Escherichia coli isolate 208687 to MIC for extended-spectrum beta-lactamase producing Escherichia coli isolate 208687 in presence of BPL
Escherichia coli [3] = assay: Antibacterial activity against Escherichia coli isolate 210737 after 18 hrs by CLSI broth microdilution method; details: isolate 210737, 18 h
Escherichia coli [4] = assay: Antibacterial activity against extended-spectrum beta-lactamase producing Escherichia coli isolate 208687 after 18 hrs by CLSI broth microdilution method; details: isolate 208687, 18 h
Escherichia coli [5] = assay: Antibacterial activity against extended-spectrum beta-lactamase producing Escherichia coli isolate 208687 after 18 hrs in presence of BPL by CLSI broth microdilution method; details: isolate 208687, 18 h
How it was run: (§1)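 CLSI broth microdilution against clinical isolates (ESBL E. coli, KPC-2 MDR K. pneumoniae, IMP-4 MDR P. aeruginosa; five per species). Iron limitation: Mueller-Hinton broth supplemented with 16 mg/liter 2,2'-bipyridyl to complex iron and induce iron uptake systems. Read-out: MIC.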

Escherichia coli [6] = assay: Antibacterial activity against Escherichia coli isolate 210737 after 18 hrs in presence of BPL by CLSI broth microdilution method; details: isolate 210737, 18 h; how it was run: as §1
Escherichia coli [7] = assay: Selectivity index, ratio of MIC for against Escherichia coli isolate 210737 to MIC for Escherichia coli isolate 210737 in presence of BPL
Escherichia coli [8] = assay: Antibacterial activity against extended-spectrum beta-lactamase producing Escherichia coli isolate 212648 after 18 hrs in presence of BPL by CLSI broth microdilution method; details: isolate 212648, 18 h; how it was run: as §1
Escherichia coli [9] = assay: Selectivity index, ratio of MIC for against extended-spectrum beta-lactamase producing Escherichia coli isolate 212648 to MIC for extended-spectrum beta-lactamase producing Escherichia coli isolate 212648 in presence of BPL
Escherichia coli [10] = assay: Antibacterial activity against extended-spectrum beta-lactamase producing Escherichia coli isolate 209285 after 18 hrs by CLSI broth microdilution method; details: isolate 209285, 18 h
Escherichia coli [11] = assay: Antibacterial activity against extended-spectrum beta-lactamase producing Escherichia coli isolate 209285 after 18 hrs in presence of BPL by CLSI broth microdilution method; details: isolate 209285, 18 h; how it was run: as §1
Escherichia coli [12] = assay: Selectivity index, ratio of MIC for against extended-spectrum beta-lactamase producing Escherichia coli isolate 209285 to MIC for extended-spectrum beta-lactamase producing Escherichia coli isolate 209285 in presence of BPL
Escherichia coli [13] = assay: Antibacterial activity against extended-spectrum beta-lactamase producing Escherichia coli isolate 106342 after 18 hrs by CLSI broth microdilution method; details: isolate 106342, 18 h
Escherichia coli [14] = assay: Antibacterial activity against extended-spectrum beta-lactamase producing Escherichia coli isolate 106342 after 18 hrs in presence of BPL by CLSI broth microdilution method; details: isolate 106342, 18 h; how it was run: as §1
Escherichia coli [15] = assay: Selectivity index, ratio of MIC for against extended-spectrum beta-lactamase producing Escherichia coli isolate 106342 to MIC for extended-spectrum beta-lactamase producing Escherichia coli isolate 106342 in presence of BPL
Klebsiella pneumoniae [16] = assay: Antibacterial activity against KPC-2 producing Klebsiella pneumoniae isolate 212423 after 18 hrs by CLSI broth microdilution method; details: isolate 212423, 18 h
Klebsiella pneumoniae [17] = assay: Antibacterial activity against KPC-2 producing Klebsiella pneumoniae isolate 212423 after 18 hrs in presence of BPL by CLSI broth microdilution method; details: isolate 212423, 18 h; how it was run: as §1
Klebsiella pneumoniae [18] = assay: Selectivity index, ratio of MIC for against KPC-2 producing Klebsiella pneumoniae isolate 212423 to MIC for against KPC-2 producing Klebsiella pneumoniae isolate 212423 in presence of BPL
Klebsiella pneumoniae [19] = assay: Antibacterial activity against KPC-2 producing Klebsiella pneumoniae isolate 209632 after 18 hrs by CLSI broth microdilution method; details: isolate 209632, 18 h
Klebsiella pneumoniae [20] = assay: Antibacterial activity against KPC-2 producing Klebsiella pneumoniae isolate 209632 after 18 hrs in presence of BPL by CLSI broth microdilution method; details: isolate 209632, 18 h; how it was run: as §1
Klebsiella pneumoniae [21] = assay: Selectivity index, ratio of MIC for against KPC-2 producing Klebsiella pneumoniae isolate 209632 to MIC for against KPC-2 producing Klebsiella pneumoniae isolate 209632 in presence of BPL
Klebsiella pneumoniae [22] = assay: Antibacterial activity against KPC-2 producing Klebsiella pneumoniae isolate 209735 after 18 hrs by CLSI broth microdilution method; details: isolate 209735, 18 h
Klebsiella pneumoniae [23] = assay: Antibacterial activity against KPC-2 producing Klebsiella pneumoniae isolate 209735 after 18 hrs in presence of BPL by CLSI broth microdilution method; details: isolate 209735, 18 h; how it was run: as §1
Klebsiella pneumoniae [24] = assay: Selectivity index, ratio of MIC for against KPC-2 producing Klebsiella pneumoniae isolate 209735 to MIC for against KPC-2 producing Klebsiella pneumoniae isolate 209735 in presence of BPL
Klebsiella pneumoniae [25] = assay: Antibacterial activity against KPC-2 producing Klebsiella pneumoniae isolate 212232 after 18 hrs by CLSI broth microdilution method; details: isolate 212232, 18 h
Klebsiella pneumoniae [26] = assay: Antibacterial activity against KPC-2 producing Klebsiella pneumoniae isolate 212232 after 18 hrs in presence of BPL by CLSI broth microdilution method; details: isolate 212232, 18 h; how it was run: as §1
Klebsiella pneumoniae [27] = assay: Selectivity index, ratio of MIC for against KPC-2 producing Klebsiella pneumoniae isolate 212232 to MIC for against KPC-2 producing Klebsiella pneumoniae isolate 212232 in presence of BPL
Klebsiella pneumoniae [28] = assay: Antibacterial activity against KPC-2 producing Klebsiella pneumoniae isolate 212229 after 18 hrs by CLSI broth microdilution method; details: isolate 212229, 18 h
Klebsiella pneumoniae [29] = assay: Antibacterial activity against KPC-2 producing Klebsiella pneumoniae isolate 212229 after 18 hrs in presence of BPL by CLSI broth microdilution method; details: isolate 212229, 18 h; how it was run: as §1
Klebsiella pneumoniae [30] = assay: Selectivity index, ratio of MIC for against KPC-2 producing Klebsiella pneumoniae isolate 212229 to MIC for against KPC-2 producing Klebsiella pneumoniae isolate 212229 in presence of BPL
Pseudomonas aeruginosa [31] = assay: Antibacterial activity against IMP-4 producing Pseudomonas aeruginosa isolate 212886 after 18 hrs by CLSI broth microdilution method; details: isolate 212886, 18 h
Pseudomonas aeruginosa [32] = assay: Antibacterial activity against IMP-4 producing Pseudomonas aeruginosa isolate 212886 after 18 hrs in presence of BPL by CLSI broth microdilution method; details: isolate 212886, 18 h; how it was run: as §1
Pseudomonas aeruginosa [33] = assay: Selectivity index, ratio of MIC for against IMP-4 producing Pseudomonas aeruginosa isolate 212886 to MIC for against IMP-4 producing Pseudomonas aeruginosa isolate 212886 in presence of BPL
Pseudomonas aeruginosa [34] = assay: Antibacterial activity against IMP-4 producing Pseudomonas aeruginosa isolate 209471 after 18 hrs by CLSI broth microdilution method; details: isolate 209471, 18 h
Pseudomonas aeruginosa [35] = assay: Antibacterial activity against IMP-4 producing Pseudomonas aeruginosa isolate 209471 after 18 hrs in presence of BPL by CLSI broth microdilution method; details: isolate 209471, 18 h; how it was run: as §1
Pseudomonas aeruginosa [36] = assay: Selectivity index, ratio of MIC for against IMP-4 producing Pseudomonas aeruginosa isolate 209471 to MIC for against IMP-4 producing Pseudomonas aeruginosa isolate 209471 in presence of BPL
Pseudomonas aeruginosa [37] = assay: Antibacterial activity against IMP-4 producing Pseudomonas aeruginosa isolate 208247 after 18 hrs by CLSI broth microdilution method; details: isolate 208247, 18 h
Pseudomonas aeruginosa [38] = assay: Antibacterial activity against IMP-4 producing Pseudomonas aeruginosa isolate 208247 after 18 hrs in presence of BPL by CLSI broth microdilution method; details: isolate 208247, 18 h; how it was run: as §1
Pseudomonas aeruginosa [39] = assay: Selectivity index, ratio of MIC for against IMP-4 producing Pseudomonas aeruginosa isolate 208247 to MIC for against IMP-4 producing Pseudomonas aeruginosa isolate 208247 in presence of BPL
Pseudomonas aeruginosa [40] = assay: Antibacterial activity against IMP-4 producing Pseudomonas aeruginosa isolate 209321 after 18 hrs by CLSI broth microdilution method; details: isolate 209321, 18 h
Pseudomonas aeruginosa [41] = assay: Antibacterial activity against IMP-4 producing Pseudomonas aeruginosa isolate 209321 after 18 hrs in presence of BPL by CLSI broth microdilution method; details: isolate 209321, 18 h; how it was run: as §1
Pseudomonas aeruginosa [42] = assay: Selectivity index, ratio of MIC for against IMP-4 producing Pseudomonas aeruginosa isolate 209321 to MIC for against IMP-4 producing Pseudomonas aeruginosa isolate 209321 in presence of BPL
Pseudomonas aeruginosa [43] = assay: Antibacterial activity against IMP-4 producing Pseudomonas aeruginosa isolate 207272 after 18 hrs by CLSI broth microdilution method; details: isolate 207272, 18 h
Pseudomonas aeruginosa [44] = assay: Antibacterial activity against IMP-4 producing Pseudomonas aeruginosa isolate 207272 after 18 hrs in presence of BPL by CLSI broth microdilution method; details: isolate 207272, 18 h; how it was run: as §1
Pseudomonas aeruginosa [45] = assay: Selectivity index, ratio of MIC for against IMP-4 producing Pseudomonas aeruginosa isolate 207272 to MIC for against IMP-4 producing Pseudomonas aeruginosa isolate 207272 in presence of BPL

## CC(=O)OC[C@@H]1[C@H](NC(=O)/C(=N\OC(c2cc(=O)c(O)cn2O)C(C)C)c2csc(N)n2)C(=O)N1S(=O)(=O)O (stereo not given in full)
Escherichia coli [1]
  MIC: 1 µg/mL (≈ 1.7 µM)
Escherichia coli [2]
  Selectivity Index: 4
Escherichia coli [3]
  MIC: 0.5 µg/mL (≈ 0.85 µM)
Escherichia coli [4]
  MIC: 1 µg/mL (≈ 1.7 µM)
Escherichia coli [5]
  MIC: 0.25 µg/mL
Escherichia coli [6]
  MIC: 0.5 µg/mL
Escherichia coli [7]
  Selectivity Index: 1
Escherichia coli [8]
  MIC: 0.5 µg/mL
Escherichia coli [9]
  Selectivity Index: 2
Escherichia coli [10]
  MIC: 1 µg/mL (≈ 1.7 µM)
Escherichia coli [11]
  MIC: 0.5 µg/mL
Escherichia coli [12]
  Selectivity Index: 2
Escherichia coli [13]
  MIC: 1 µg/mL (≈ 1.7 µM)
Escherichia coli [14]
  MIC: 1 µg/mL
Escherichia coli [15]
  Selectivity Index: 1
Klebsiella pneumoniae [16]
  MIC: 2 µg/mL (≈ 3.4 µM)
Klebsiella pneumoniae [17]
  MIC: 1 µg/mL
Klebsiella pneumoniae [18]
  Selectivity Index: 2
Klebsiella pneumoniae [19]
  MIC: 2 µg/mL (≈ 3.4 µM)
Klebsiella pneumoniae [20]
  MIC: 1 µg/mL
Klebsiella pneumoniae [21]
  Selectivity Index: 2
Klebsiella pneumoniae [22]
  MIC: 2 µg/mL (≈ 3.4 µM)
Klebsiella pneumoniae [23]
  MIC: 1 µg/mL
Klebsiella pneumoniae [24]
  Selectivity Index: 2
Klebsiella pneumoniae [25]
  MIC: 8 µg/mL (≈ 13.6 µM)
Klebsiella pneumoniae [26]
  MIC: 0.5 µg/mL
Klebsiella pneumoniae [27]
  Selectivity Index: 16
Klebsiella pneumoniae [28]
  MIC: 2 µg/mL (≈ 3.4 µM)
Klebsiella pneumoniae [29]
  MIC: 1 µg/mL
Klebsiella pneumoniae [30]
  Selectivity Index: 2
Pseudomonas aeruginosa [31]
  MIC: > 64 µg/mL
Pseudomonas aeruginosa [32]
  MIC: 16 µg/mL
Pseudomonas aeruginosa [33]
  Selectivity Index: >4
Pseudomonas aeruginosa [34]
  MIC: 64 µg/mL (≈ 109 µM)
Pseudomonas aeruginosa [35]
  MIC: 32 µg/mL
Pseudomonas aeruginosa [36]
  Selectivity Index: 2
Pseudomonas aeruginosa [37]
  MIC: 64 µg/mL (≈ 109 µM)
Pseudomonas aeruginosa [38]
  MIC: 64 µg/mL
Pseudomonas aeruginosa [39]
  Selectivity Index: 1
Pseudomonas aeruginosa [40]
  MIC: 64 µg/mL (≈ 109 µM)
Pseudomonas aeruginosa [41]
  MIC: 64 µg/mL
Pseudomonas aeruginosa [42]
  Selectivity Index: 1
Pseudomonas aeruginosa [43]
  MIC: > 64 µg/mL
Pseudomonas aeruginosa [44]
  MIC: 64 µg/mL
Pseudomonas aeruginosa [45]
  Selectivity Index: >1
